Bioassay records: PubChem BioAssay, The Scripps Research Institute Molecular Screening Center
TAAR1 agonist: agonists of human TAAR1; activation, % at 3 µM; CHO RD-HGA16 TAAR1, Fluo-8 calcium fluorescence; vehicle wells 0%, saturating PEA agonist 100%; 0.99% of 360,000 active;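 active means activation above the mean activation of all test compounds in the run plus 3 SD, cut at about 38% in these data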
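System: CHO-derived RD-HGA16 cells with stable Gα16 and human TAAR1 / Times: 17-24 h plating, Fluo-8 75 min 37 °C, 30 min RT / Technique: calcium-sensitive Fluo-8 signal, excitation 470-495, emission 515-575 nm / Measure: % activation relative to PEA EC100 response / Benchmarks: DMSO and PEA EC100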
OXTR potentiate: human OXTR potentiation; P30559; activation, % at 3 µM; 0.061% of 320,000 active; CHO-OTR cells, Fluo-8 calcium fluorescence, potentiator mode; 0% = oxytocin EC15, 100% = EC100; AID 2445;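 active means activation above that plate's cutoff, the mean activation of tested compounds plus 3 SD, cut at about 6.6% in these data, passing the limit was not always enough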;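 further: 100% uses oxytocin at 75 nM as the full agonist control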
Target sequence (P30559 whole entry, looked up): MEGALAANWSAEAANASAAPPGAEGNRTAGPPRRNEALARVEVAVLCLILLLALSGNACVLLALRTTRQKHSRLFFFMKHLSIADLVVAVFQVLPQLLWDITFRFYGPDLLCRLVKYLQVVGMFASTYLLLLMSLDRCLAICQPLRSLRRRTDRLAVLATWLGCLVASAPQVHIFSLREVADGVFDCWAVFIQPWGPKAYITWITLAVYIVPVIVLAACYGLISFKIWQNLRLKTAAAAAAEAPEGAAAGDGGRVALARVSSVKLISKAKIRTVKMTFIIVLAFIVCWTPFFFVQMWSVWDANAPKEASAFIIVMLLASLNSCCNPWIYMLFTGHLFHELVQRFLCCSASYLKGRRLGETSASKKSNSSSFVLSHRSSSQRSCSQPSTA
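System: human OTR in CHO cells; Also added: sub-maximal oxytocin, roughly EC15; Timing: compound 6 min at room temperature before oxytocin, 100 s read; Technique: Fluo-8 intracellular calcium fluorescence, ex 470-495, em 515-575 nm; Controls: oxytocin EC15 low and EC100 high; Replication: singlicate.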
TAAR1 antagonist: antagonists of human TAAR1 | CHO RD-HGA16 TAAR1, Fluo-8 calcium fluorescence, antagonist | inhibition, % at 3 µM | 1.5% of 360,000 active | AID 624466;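 active means inhibition above a per-plate cutoff, the mean inhibition of test compounds on that plate plus 3 SD, cut at about 49% in these data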;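 further: 0% = DMSO plus EC80 beta-PEA response and 100% = DMSO alone without agonist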
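System: CHO RD-HGA16 cells bearing hTAAR1. Reagent: EC80 β-phenethylamine stimulus. Schedule: seeding 17-24 h prior, 75-min 37 °C, 30-min RT dye loading. Signal: Fluo-8 intracellular calcium dye fluorescence, real-time kinetic reads. Read-out: % inhibition from peak post-agonist over basal fluorescence ratio. Benchmarks: vehicle wells and EC80 agonist wells. Replicates: n of 1.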
OXTR agonist: human OXTR agonism | P30559 | 0.32% of 320,000 active | CHO-OTR cells, Fluo-8 calcium fluorescence; normalized: DMSO 0%, oxytocin 100% | activation, % at 3 µM | AID 2435;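 active means activation above the mean of all tested compounds plus 3 SD, cutoff set per screening run, cut at about 20% in these data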;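 further: peak over basal fluorescence ratio from a 100 s FLIPR kinetic read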
V1aR counter: counter-screen for oxytocin receptor agonists: human V1a receptor agonists; 0.25% of 320,000 active; P37288; CHO-V1R cells, Fluo-8 calcium fluorescence, agonist mode; 0% DMSO, 100% 3 nM vasopressin; activation, % at 3 µM;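 active means activation above the mean activation of all tested compounds plus 3 SD, per screening run, cut at about 20% in these data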;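 further: signal is peak over basal fluorescence ratio across a 100 second FLIPR read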
TAAR1 nonsel count: nonselective antagonist in TAAR1 antagonist counter-screen | AID 651780 | inhibition, % at 3 µM | shares compounds with TAAR1 antagonist | 77% of 2,400 active | counterscreen cell line, calcium fluorescence, antagonist mode; in the data active means inhibition above about 22%;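 further: CHO-Ga16 host cells stimulated with ATP at an EC80 level; 0% = agonist EC80 plus vehicle and 100% = vehicle without agonist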
TAAR1 ant conf: confirmation of human TAAR1 antagonists; 40% of 2,400 active; TAAR1-expressing cells, fluorescence antagonist read-out; AID 651785; inhibition, % at 3 µM; shares compounds with TAAR1 antagonist; in the data active means inhibition above about 49%;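 further: CHO-Ga16 host cells challenged with agonist PEA near its EC80; 0% = agonist at EC80 plus vehicle and 100% = vehicle with no agonist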
Ga16 ag counter: nonselective Ga16 agonist in TAAR1 antagonist counter-screen. Ga16-expressing cells, calcium fluorescence, agonist counterscreen. activation, % at 3 µM. shares compounds with TAAR1 antagonist. 18% of 2,400 active. AID 651953; in the data active means activation above about 12%;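 further: 0% = vehicle wells and 100% = saturating stimulus response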
TAAR1 ag count: TAAR1 agonism, antagonist counter-screen; shares compounds with TAAR1 antagonist; 2% of 2,400 active; hTAAR1 cell line, fluorescence activation, agonist mode; AID 651955; activation, % at 3 µM; in the data active means activation above about 37%;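 further: CHO cells stably expressing TAAR1 with calcium dye readout; 0% = DMSO vehicle and 100% = full agonist response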
Starred values were filed as active, the others as inactive; / = no result shown. Only some compounds are listed: those with a hit (about 2.3% of all), similar ones and a draw of the others.

SMILES | TAAR1 agonist | OXTR potentiate | TAAR1 antagonist | OXTR agonist | V1aR counter | TAAR1 nonsel count | TAAR1 ant conf | Ga16 ag counter | TAAR1 ag count
COc1cc2c(cc1OC)-c1nnc(-c3cccs3)n1C(C)(C)C2 | 1 | -2 | 50* | 0 | 0 | 8 | 38 | 3 | -2
CCS(=O)(=O)N1Cc2ccccc2CC1C(=O)Nc1nnc(SCc2ccc(C#N)cc2)s1 (stereo unspecified) | 26 | -15 | 68* | 5 | 3 | 34* | 56* | 12* | 13
N#CC1C(=O)NC(=O)CC12CCCCC2 (stereo unspecified) | 2 | / | -6 | / | / | / | / | / | /
Clc1ccc(CO/N=C/c2cccs2)cc1 | 2 | 0 | -26 | 0 | 0 | / | / | / | /
COc1cccc2cc(CC(=O)c3cc(C)ccc3C)c(=O)oc12 | 10 | -9 | 58* | 0 | 1 | 29* | 49* | 6 | 4
Nc1nc2cc3c(cc2cc1C(=O)NCCc1c[nH]c2ccccc12)OCO3 | 9 | / | 52* | / | / | 45* | 46 | 13* | 8
CCOC(=O)[C@]12CCC=C1N(Cc1cccc3ccccc13)C(=O)[C@H](CC(=O)NCCCCc1ccccc1)C2 | 14 | / | -17 | / | / | / | / | / | /
COc1ccc(C(CNC(=O)c2cccc(S(=O)(=O)Nc3ccc(F)cc3)c2)N2CCOCC2)cc1 (stereo unspecified) | 9 | / | -15 | / | / | / | / | / | /
CC1CCc2c(sc3nc(C4CC4)nc(N4CCN(C(=O)c5ccco5)CC4)c23)C1 (stereo unspecified) | 17 | -6 | 58* | 0 | 1 | 16 | 7 | -1 | 3
ClC(=C\c1ccccc1)/C=N/N1CCN(c2ccccn2)CC1 | 9 | -6 | 24 | -1 | 0 | / | / | / | /
CCN1CCCC1CNc1ccc(S(C)(=O)=O)cc1[N+](=O)[O-] (stereo unspecified) | -4 | -2 | 10 | 0 | 0 | / | / | / | /
COc1ccccc1CN(C)C(=O)c1cc(-c2cccs2)nc2ccccc12 | 12 | -11 | 70* | 0 | 2 | 37* | 56* | 6 | 5
COc1cc(/C=C(/C#N)C(=O)c2c(C)[nH]c3ccccc23)ccc1OCC#N | 9 | -1 | 55* | 1 | 2 | 24* | 50* | 19* | 40*
OC(c1ccccc1)(c1ccccc1)C1CCN(CCCOc2cccc(OC(F)(F)F)c2)CC1 | 20 | / | 37 | / | / | / | / | / | /
CC(C)Cn1c(SCC(=O)N2CCc3ccccc3C2)nc2cc(Cl)ccc2c1=O | 0 | -12 | 3 | -2 | 0 | / | / | / | /
COc1ccc(NC(=O)COC(=O)c2ccc(OC)c(S(=O)(=O)N3CCCC3)c2)cc1OC | 14 | -2 | 4 | 0 | 0 | / | / | / | /
COc1ccc(N(C)S(=O)(=O)c2cccc(C(=O)Nc3ccc(OC)nc3)c2)cc1 | 18 | -12 | 62* | 4 | 10 | 31* | 43 | 11 | 6
O=C(Nc1cccc(-c2nc3ccccc3o2)c1)c1ccc(N2C(=O)C3C4C=CC(C4)C3C2=O)cc1 (stereo unspecified) | 21 | -21 | 63* | 2 | 2 | 39* | 58* | 11 | 9
CCOC(=O)N1CCN(S(=O)(=O)N2CCCC(C(=O)NCCc3ccc(OC)c(OC)c3)C2)CC1 (stereo unspecified) | 2 | -12 | -15 | -1 | -1 | / | / | / | /
CC1(C)CC2CC(C)(CN2S(=O)(=O)c2ccc(F)cc2F)C1 (stereo unspecified) | 0 | -5 | -10 | -2 | -1 | / | / | / | /
COc1ccc(S(=O)(=O)N2CCCCCC2)cc1C(=O)OCc1cccc(OC)c1OC | 4 | -9 | 58* | 0 | 0 | 22* | 43 | 7 | 15
Fc1ccc2nc(-c3ccc(CN4CCC5(CC4)CNc4ccccc45)cc3)c(-c3ccccc3)nc2c1 | -3 | / | -21 | / | / | / | / | / | /
CC(C)(C)OC(=O)CNC(=O)c1[nH]cnc1C(=O)NCC(=O)OCc1ccccc1 | 19 | -15 | 70* | 4 | 1 | 31* | 56* | 11 | 14
O=C(Nc1scc(-c2ccccc2)c1C(=O)O)c1ccco1 | 12 | -10 | 7 | -2 | -1 | / | / | / | /
